From ChEMBL document CHEMBL4627265, “Optimization of 8-oxoadenines with toll-like-receptor 7 and 8 activity” (Bioorg Med Chem Lett, 2020)
Activity calls are given as the source filed them. The rule behind the calls is not given here.

Legend:
Assay type in all cases: cell-based
[1] = molecular target: T1, Toll-like receptor 8 (Homo sapiens) (UniProt Q9NR97); assay: Agonist activity at TLR8 in human PBMC assessed as induction of myeloid dendritic cell maturation by measuring HLA-DR level at 0.1 uM after 6 hrs by flow cytometry
T1 sequence (whole entry): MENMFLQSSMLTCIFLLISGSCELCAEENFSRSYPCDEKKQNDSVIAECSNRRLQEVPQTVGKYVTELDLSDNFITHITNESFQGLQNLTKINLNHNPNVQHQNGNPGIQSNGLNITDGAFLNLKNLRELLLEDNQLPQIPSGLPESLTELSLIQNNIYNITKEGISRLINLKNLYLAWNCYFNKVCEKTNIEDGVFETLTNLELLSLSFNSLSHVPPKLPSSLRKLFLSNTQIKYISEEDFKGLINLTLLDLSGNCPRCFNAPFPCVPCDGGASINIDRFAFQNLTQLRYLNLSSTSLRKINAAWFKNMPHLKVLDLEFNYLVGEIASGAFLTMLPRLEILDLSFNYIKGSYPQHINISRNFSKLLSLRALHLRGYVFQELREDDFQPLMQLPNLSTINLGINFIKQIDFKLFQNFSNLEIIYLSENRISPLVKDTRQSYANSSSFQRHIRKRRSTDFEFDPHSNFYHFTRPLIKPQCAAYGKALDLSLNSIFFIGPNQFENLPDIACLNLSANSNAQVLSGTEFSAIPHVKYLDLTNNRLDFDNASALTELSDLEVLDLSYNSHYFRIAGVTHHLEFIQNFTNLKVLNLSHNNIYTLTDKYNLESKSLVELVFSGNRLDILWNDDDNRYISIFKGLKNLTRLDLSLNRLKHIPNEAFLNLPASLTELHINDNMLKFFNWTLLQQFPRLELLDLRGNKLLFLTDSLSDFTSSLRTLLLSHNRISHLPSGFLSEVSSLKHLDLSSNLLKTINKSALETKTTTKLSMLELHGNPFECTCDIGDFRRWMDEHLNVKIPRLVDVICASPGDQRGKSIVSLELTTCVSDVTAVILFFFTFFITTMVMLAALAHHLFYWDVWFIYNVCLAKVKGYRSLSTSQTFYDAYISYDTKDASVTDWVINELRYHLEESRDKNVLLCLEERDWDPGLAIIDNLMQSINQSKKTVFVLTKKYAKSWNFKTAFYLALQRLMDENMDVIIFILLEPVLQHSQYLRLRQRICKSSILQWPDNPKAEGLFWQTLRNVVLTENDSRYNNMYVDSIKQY
Method in brief: (§1)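 hPBMCs stimulated 6 h at a single 0.1 μM dose; HLA-DR, MHC-I, CD80 and CD86 on mDCs and pDCs measured by flow cytometry, expressed as fold change versus unstimulated cells. Mean ± SD of three independent experiments in three different donors.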

[2] = molecular target: T1, Toll-like receptor 8 (Homo sapiens); assay: Agonist activity at TLR8 in human PBMC assessed as TNFalpha level
Method in brief: (§2)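 TNFα secretion by hPBMCs across a μM dose range; MEC = lowest dose tested inducing cytokine, PC = dose giving highest level, PL = peak level at 10 μM. Data representative of one of three independent donors.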

Toll-like receptor 8 = molecular target: T2, Toll-like receptor 8 (Homo sapiens, UniProt Q9NR97); assay: Agonist activity at human TLR8 expressed in HEK293 cells assessed as induction of NFKappaB activity after 24 hrs by SEAP reporter gene assay
T2 sequence (Q9NR97 whole entry): T1 sequence (whole entry)
Method in brief: (§3)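 HEK293 cells stably transfected with hTLR7 or hTLR8 plus an NFκB-driven SEAP reporter, treated 24 h with compound over a μM range; SEAP secretion read out. EC50 as mean ± SD of three (TLR7) or four (TLR8) independent experiments.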

[3] = molecular target: TLR7 and TLR8 (Homo sapiens) (UniProt Q9NYK1+Q9NR97); assay: Agonist activity at TLR7/TLR8 in human PBMC assessed as IFN alpha level
Method in brief: (§4)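 IFNα secretion by hPBMCs across a μM dose range; MEC = lowest dose tested inducing cytokine, PC = dose giving highest level, PL = peak level at 10 μM. Data representative of one of three independent donors.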

[4] = molecular target: T1, Toll-like receptor 8 (Homo sapiens); assay: Agonist activity at TLR8 in human PBMC assessed as induction of myeloid dendritic cell maturation by measuring CD86 level at 0.1 uM after 6 hrs by flow cytometry; method in brief: as §1
[5] = molecular target: T1, Toll-like receptor 8 (Homo sapiens); assay: Agonist activity at TLR8 in human PBMC assessed as induction of myeloid dendritic cell maturation by measuring increase in CD80 level at 0.1 uM after 6 hrs by flow cytometry relative to control; method in brief: as §1
[6] = molecular target: T3, Toll-like receptor 7 (Homo sapiens) (UniProt Q9NYK1); assay: Agonist activity at TLR7 in human PBMC assessed as IFNalpha stimulation at 10 uM; method in brief: as §4
T3 sequence (whole entry): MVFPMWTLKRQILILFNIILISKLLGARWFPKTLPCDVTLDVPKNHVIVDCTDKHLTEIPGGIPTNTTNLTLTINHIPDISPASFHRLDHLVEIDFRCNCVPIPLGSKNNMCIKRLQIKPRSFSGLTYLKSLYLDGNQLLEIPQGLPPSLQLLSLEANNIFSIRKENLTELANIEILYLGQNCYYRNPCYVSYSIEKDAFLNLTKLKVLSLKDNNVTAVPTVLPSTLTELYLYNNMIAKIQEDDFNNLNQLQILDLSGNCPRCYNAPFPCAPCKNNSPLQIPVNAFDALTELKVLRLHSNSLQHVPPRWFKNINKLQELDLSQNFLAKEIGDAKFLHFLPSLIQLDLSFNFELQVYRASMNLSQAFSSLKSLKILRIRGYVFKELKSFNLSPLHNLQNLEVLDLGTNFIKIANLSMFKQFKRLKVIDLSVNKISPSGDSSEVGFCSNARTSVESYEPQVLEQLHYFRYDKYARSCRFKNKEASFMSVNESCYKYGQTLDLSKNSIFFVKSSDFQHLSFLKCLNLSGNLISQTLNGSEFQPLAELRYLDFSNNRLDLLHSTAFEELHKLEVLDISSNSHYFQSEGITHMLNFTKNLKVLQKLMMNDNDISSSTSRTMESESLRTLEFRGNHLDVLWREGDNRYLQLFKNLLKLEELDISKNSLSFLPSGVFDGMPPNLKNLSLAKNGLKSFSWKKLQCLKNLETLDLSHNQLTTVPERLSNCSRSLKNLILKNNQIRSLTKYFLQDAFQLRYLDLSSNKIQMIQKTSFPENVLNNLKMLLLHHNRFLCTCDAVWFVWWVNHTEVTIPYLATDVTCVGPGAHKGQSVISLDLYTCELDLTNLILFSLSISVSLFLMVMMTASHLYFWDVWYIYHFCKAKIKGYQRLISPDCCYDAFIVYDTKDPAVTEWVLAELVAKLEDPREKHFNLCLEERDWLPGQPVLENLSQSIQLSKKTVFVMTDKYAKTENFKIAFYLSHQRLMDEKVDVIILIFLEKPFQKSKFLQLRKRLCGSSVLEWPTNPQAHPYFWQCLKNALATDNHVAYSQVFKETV

[7] = molecular target: T1, Toll-like receptor 8 (Homo sapiens); assay: Agonist activity at TLR8 in human PBMC assessed as TNFalpha level at 10 uM; method in brief: as §2
Toll-like receptor 7 = molecular target: T4, Toll-like receptor 7 (Homo sapiens, UniProt Q9NYK1); assay: Agonist activity at human TLR7 expressed in HEK293 cells assessed as induction of NFKappaB activity after 24 hrs by SEAP reporter gene assay; method in brief: as §3
T4 sequence (Q9NYK1 whole entry): T3 sequence (whole entry)

## CCC[C@H](C)Oc1nc(N)c2[nH]c(=O)n(CC3CCN(CCO)CC3)c2n1
[1]
  Activity: inactive
[2]
  MEC: 2 µM
Toll-like receptor 8
  EC50: 2.14 µM
[3]
  ECmax: 0.08 µM
  MEC: 0.016 µM
[4]
  Activity: inactive
[5]
  fold change (FC): 1.5
[6]
  Activity: 4750 pg/mL
[7]
  Activity: 10300 pg/mL
Toll-like receptor 7
  EC50: 4.06 µM
